Assay results from ChEMBL document CHEMBL1255338, “Differential effects of quinoline antimalarials on endocytosis in Plasmodium falciparum” (2008).
Active and inactive are the calls of the source. The calls are words filed in the database; no cut-off is given here.

Key:
Plasmodium falciparum [1] = assay: Antimalarial activity against early trophozoite-stage Plasmodium falciparum 3D7 infected in erythrocyte assessed as reduction in parasite hemoglobin content at 5 times IC50 after 8 hrs; type: functional
Plasmodium falciparum [2] = assay: Antimalarial activity against early trophozoite-stage Plasmodium falciparum 3D7 infected in erythrocyte assessed as reduction in parasite hemoglobin content at 5 times IC50 after 8 hrs in presence of 40 uM protease inhibitor ALLN; type: functional, organism-based
Plasmodium falciparum [3] = assay: Antimalarial activity against early trophozoite-stage Plasmodium falciparum 3D7 infected in erythrocyte assessed as reduction in parasite hemoglobin content at 5 times IC50 after 8 hrs in presence of 40 uM protease inhibitor E64; type: functional, organism-based
Plasmodium falciparum [4] = assay: Antimalarial activity against schizont-stage Plasmodium falciparum 3D7 infected in erythrocyte assessed as inhibition of horseradish peroxidase(HRP) uptake after 10 hrs by colorimetric peroxidase assay; type: functional, organism-based
In short: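 Erythrocytes preloaded with HRP by hypotonic lysis, then infected by incubation with enriched schizont-infected cells. Parasites exposed to quinolines for 10 h, released with saponin, washed, and lysed in Triton X-100. HRP measured colorimetrically with O-phenylenediamine at 450 nm. Significance vs control taken at P < 0.05.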

Plasmodium falciparum [5] = assay: Antimalarial activity against Plasmodium falciparum 3D7 infected in erythrocyte assessed as reduction in endocytic vesicle content after 8 hrs by immunofluorescence microscopy; type: functional, organism-based
In short: (§1)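 Cultures left untreated or given quinoline for 8 h, then parasites freed by saponin lysis, fixed on polylysine-coated coverslips with paraformaldehyde and glutaraldehyde, permeabilized in Triton X-100, and stained with rabbit anti-Hb antiserum and TRITC-conjugated goat anti-rabbit antibody. Hb transport vesicles counted by fluorescence microscopy in 100 randomly chosen parasites per sample; mean per parasite ± SEM.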

Plasmodium falciparum [6] = assay: Antimalarial activity against Plasmodium falciparum 3D7 infected in erythrocyte assessed as increase in vesicle content after 8 hrs by immunofluorescence microscopy; type: functional, organism-based; in short: as §1

Row | Structure (SMILES) | inhibition (INH) (Plasmodium falciparum [1]) [%] | inhibition (Plasmodium falciparum [2]) | inhibition (Plasmodium falciparum [3]) | inhibition (Plasmodium falciparum [4]) | inhibition (Plasmodium falciparum [5]) | inhibition (Plasmodium falciparum [1]) | inhibition (Plasmodium falciparum [6])
1 | CCCCN(CCCC)CCC(O)c1cc2c(Cl)cc(Cl)cc2c2cc(C(F)(F)F)ccc12 (stereo not given) [HALOFANTRINE] | 64 | Active | Active | Active | Active | – | –
2 | OC(c1cc(C(F)(F)F)nc2c(C(F)(F)F)cccc12)C1CCCCN1 (stereo not given) [MEFLOQUINE] | 83 | inactive | inactive | Active | Active | – | –
3 | CCN(CC)Cc1cc(Nc2ccnc3cc(Cl)ccc23)ccc1O | – | inactive | inactive | inactive | – | inactive | Active
4 | C=C[C@H]1CN2CC[C@H]1C[C@H]2[C@H](O)c1ccnc2ccc(OC)cc12 [QUININE] | 84 | Active | Active | Active | Active | – | –
5 | CCN(CC)CCCC(C)Nc1ccnc2cc(Cl)ccc12 (stereo not given) | – | inactive | inactive | inactive | – | inactive | Active
